Sampled rows, rich in hits. Any-hit rate of the full collection: about 4.5%.
TAAR1 ag: human TAAR1 agonists, primary screen, Fluo-8 calcium fluorescence, CHO RD-HGA16 cells; vehicle wells 0%, saturating PEA agonist 100%; activation, % at 3 µM; hit rate 0.99% among 360,000;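 active means activation above the mean activation of all test compounds in the run plus 3 SD, cut at about 38% in these data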
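Test system: RD-HGA16 (CHO) cells co-expressing Gα16 and hTAAR1; dosing: one-point dosing at 3 µM (nominal); timing: 17-24 h seeding, 75 min 37 °C dye, 30 min RT; signal: kinetic Fluo-8 calcium fluorescence; read-out basis: % activation relative to PEA EC100 response; controls: DMSO and PEA EC100; replicates: n 1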
GPR7 antagonist: GPR7 receptor antagonists, primary screen, cell-based, fluorescence, single concentration; AID 1861, 2009; hit rate 1.1% among 290,000; Neuropeptides B/W receptor type 1 (Homo sapiens), P48145; inhibition, % at 4.4 µM; GPR7-expressing cells, fluorescence antagonist assay; in the data active means inhibition above about 16%, passing the limit was not always enough;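 further: cells stimulated with the agonist NPW; 0% = agonist with vehicle and 100% = vehicle without agonist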
Target sequence (P48145 whole entry, looked up): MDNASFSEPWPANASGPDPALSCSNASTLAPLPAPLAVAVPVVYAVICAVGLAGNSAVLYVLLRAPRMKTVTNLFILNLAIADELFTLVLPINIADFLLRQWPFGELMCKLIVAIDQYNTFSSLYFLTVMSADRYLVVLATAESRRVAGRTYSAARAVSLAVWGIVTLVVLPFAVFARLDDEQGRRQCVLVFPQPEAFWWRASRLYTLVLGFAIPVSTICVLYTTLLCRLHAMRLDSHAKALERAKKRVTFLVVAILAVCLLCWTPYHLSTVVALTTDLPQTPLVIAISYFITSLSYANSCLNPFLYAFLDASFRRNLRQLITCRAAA
OX1R antag-1: antagonists of human orexin 1 receptor (OX1R); inhibition, % at 6.6 µM; OX1R-expressing cells, FRET antagonist read-out; AID 485270, 2010; hit rate 1.8% among 330,000; in the data active means inhibition mostly above about 38%, no sharp cut-off; inactive means mostly below about 40%;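 further: 0% = agonist challenge alone and 100% = reference antagonist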
OX1R antag-2: OX1R (HCRTR1) antagonists, primary screen, fluorescence, CHO/OX1R cells, Fluo-8 calcium, orexin A. inhibition, % at 5 µM. Fluo-8 calcium fluorescence. Orexin/Hypocretin receptor type 1 (Homo sapiens), O43613. AID 434989, 2010. hit rate 0.43% among 330,000;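 active means inhibition above its plate's threshold, mean inhibition of all tested compounds on the plate plus 3 SD, cut at about 37% in these data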;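 further: 0% = orexin A challenge wells and 100% = SB-334867-A antagonist wells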
CHO parental Ca: ATP-evoked calcium signal inhibitors, parental CHO, primary screen, counter-screen for OX1R antagonist project, cell-based, fluorescence, Fluo-8 calcium dye; parental CHO-K1, ATP-induced calcium, Fluo-8 fluorescence; inhibition, % at 5.6 µM; hit rate 0.63% among 330,000;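 active means inhibition above that plate's mean sample inhibition plus 3 SD, cut at about 26% in these data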;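 further: 0% = ATP-challenged DMSO wells and 100% = DMSO wells without ATP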
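Measured by: calcium-sensitive Fluo-8 fluorescence / Test system: CHO parental line / Controls: ATP-challenged DMSO wells low, unchallenged DMSO wells high / Measure: % inhibition / Compound: single nominal dose of 5.6 µM per compound / Replicates: single well per compound, no replicates / Reagent: ATP as calcium-mobilizing challenge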
TAAR1 antagonist: human TAAR1 antagonists, primary screen, Fluo-8 calcium fluorescence, CHO RD-HGA16 cells; inhibition, % at 3 µM; hit rate 1.5% among 360,000; Trace amine-associated receptor 1 (Homo sapiens), Q96RJ0; antagonist; AID 624466, 2012;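 active means inhibition above a per-plate cutoff, the mean inhibition of test compounds on that plate plus 3 SD, cut at about 49% in these data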;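 further: 0% = DMSO plus EC80 beta-PEA response and 100% = DMSO alone without agonist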
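Test system – hTAAR1-expressing CHO RD-HGA16 cells, Gα16-coupled · Also added – β-PEA at EC80 concentration, post-compound challenge · Compound – 3 µM, single point · Incubation – dye loading 75 min at 37 °C, then 30 min room temperature · Measured by – Fluo-8 intracellular calcium dye fluorescence, real-time kinetic reads · Benchmarks – vehicle and agonist controls · Replicates – singlicate, one well per test compound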
TAAR1 ag conf: human TAAR1 agonists, retest of hits, confirmation, Fluo-8 calcium fluorescence, CHO RD-HGA16 cells; shares compounds with TAAR1 ag; scaled: DMSO 0%, maximal phenethylamine 100%; activation, % at 3 µM; hit rate 82% among 2,400;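 active means activation above a cutoff set at the run's mean compound activation plus 3 SD, cut at about 39% in these data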
Ga16 ag counter: nonselective calcium mobilization agonists, CHO-Ga16 cells, counter-screen for hTAAR1 agonist project, cell-based, fluorescence, CHO-Ga16 parental line | hit rate 50% among 2,400 | activation, % at 3 µM | Fluo-8 calcium fluorescence; normalized to maximal ATP response, DMSO zero | shares compounds with TAAR1 ag;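 active means activation above the run cutoff, the mean activation over all tested wells plus 3 SD, cut at about 12% in these data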;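 further: 0% = DMSO wells and 100% = maximal ATP response on the peak over basal ratio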
TAAR1 desensitize: TAAR1 desensitization by agonist hits, confirmation, counter-screen for TAAR1 agonist project, cell-based, fluorescence, tachyphylaxis | CHO RD-HGA16 hTAAR1, Fluo-8 calcium, beta-PEA response inhibition | shares compounds with TAAR1 ag | hit rate 46% among 2,400 | inhibition, % at 3 µM;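 active means inhibition above the run cutoff, the mean inhibition of all test compounds plus 3 SD, cut at about 49% in these data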;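 further: beta-PEA stimulus applied at its EC80; loss of beta-PEA calcium signal after compound pretreatment read as receptor desensitization; 0% = DMSO with beta-PEA at EC80 and 100% = DMSO alone without agonist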
Ga16 nonsel ant: inhibition of ATP-evoked calcium response in CHO-Ga16 cells, counter-screen for TAAR1 agonist project, cell-based, fluorescence. shares compounds with TAAR1 ag. CHO-Ga16 ATP-induced calcium, Fluo-8 fluorescence. inhibition, % at 3 µM. hit rate 39% among 2,400. AID 651952, 2012;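 active means inhibition above the plate's mean compound inhibition plus 3 SD, computed per plate, cut at about 22% in these data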;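 further: 0% = EC80 ATP with DMSO and 100% = DMSO wells without ATP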
Active calls of the source: *; x = no result given.

SMILES | TAAR1 ag | GPR7 antagonist | OX1R antag-1 | OX1R antag-2 | CHO parental Ca | TAAR1 antagonist | TAAR1 ag conf | Ga16 ag counter | TAAR1 desensitize | Ga16 nonsel ant
O=C(CCN1CCc2ccccc2C(c2ccccc2)C1)c1ccc2c(c1)OCCO2 (stereo not drawn) | 73* | -3 | 24 | -30 | -23 | 52* | 75* | 1 | 77* | 12
Cc1ccc(C(=O)O/N=C(\N)Cc2cccc3ccccc23)cc1 | 57* | 5 | 7 | -21 | -21 | 40 | 52* | -1 | 11 | -1
CC(C)C[C@@H]1COc2cc(N3CCOCC3)ccc2S(=O)(=O)N1 | 0 | x | x | x | x | 20 | x | x | x | x
CCCNc1nc2c(c(=O)n(C)c(=O)n2C)n1CCc1ccccc1 | 5 | -13 | 8 | 2 | -12 | 6 | x | x | x | x
CC(NC(=O)c1cc2cc(F)ccc2[nH]1)c1ccccc1 (stereo not drawn) | 9 | -17 | -9 | -39 | 7 | 2 | x | x | x | x
O=C1C(Cl)=C(NCCc2ccccc2)C(=O)N1CCc1ccccc1 | 43* | -5 | 31 | 0 | -16 | 66* | 73* | 9 | 83* | 32*
C=CCc1cc(Cl)ccc1OCCOCCNC(C)CC (stereo not drawn) | 5 | 6 | 4 | -16 | -9 | -11 | x | x | x | x
COc1ccc(CC(=O)Nc2ccc(NC(=O)c3ccccc3F)cc2)cc1 | 109* | -1 | 2 | 22 | 58* | 99* | 60* | 35* | 42 | 16
O=C(N[C@H](C(=O)N1CCC[C@H]1C(=O)NCCc1ccccc1Cl)c1ccccc1)c1ccco1 | 41* | x | x | x | x | -13 | 57* | 1 | 60* | 12
CC(C)c1ccc(-n2cccc2/C=C2/C(=N)N3C=CSC3=NC2=O)cc1 | 5 | -9 | 23 | -5 | -21 | 37 | x | x | x | x
CCCCCCSc1cc(-c2nc3ccc(C)cn3c2NCCCC)ccc1OC | 11 | x | 9 | 36 | 27 | 48 | x | x | x | x
CC(C)CC1C(=O)N(Cc2cn(Cc3ccco3)nn2)CCS(=O)(=O)N1Cc1ccc(-c2ccccc2)cc1 (stereo not drawn) | 2 | x | x | x | x | 7 | x | x | x | x
Cc1ccc(C(C(=O)NCc2ccccc2)N(C(=O)c2ccccn2)c2ccccc2)o1 (stereo not drawn) | 18 | 1 | 5 | -26 | -19 | 8 | x | x | x | x
Cc1cc(C)c2c(=O)n(CC(=O)Nc3ccc(Br)c(C)c3)sc2n1 | 86* | -6 | 15 | -5 | -2 | 53* | 100* | 68* | 71* | 64*
Cc1ccc(S(=O)(=O)N2CCCCC2C(=O)O)s1 (stereo not drawn) | 4 | -20 | 9 | -17 | 8 | -20 | x | x | x | x
O=C(Nc1nnc(-c2ccccc2)o1)c1ccc(Cl)cc1 | 76* | -15 | 23 | 1 | -7 | 25 | 19 | 16* | 8 | 15
COc1ccc2c(c1)C1(C)CC(C)(C)N2C(=O)N1c1ccccc1 (stereo not drawn) | 44* | -17 | 4 | -40 | -26 | 11 | 16 | 8 | 3 | 10
O=C(N[C@H](C(=O)N1CCC[C@H]1C(=O)NCCc1ccccc1Cl)c1ccccc1)c1cccs1 | x | x | x | x | x | x | x | 5 | x | 10
CC(Oc1ccccc1)C(=O)N1CCN=C1SCc1ccc(F)cc1 (stereo not drawn) | 2 | 1 | 13 | -19 | -22 | -1 | x | x | x | x

Screening data from PubChem.
